Scp1 inh: Scp-1 (human) phosphatase inhibition. 340,000 compounds, 0.88% hits. inhibition, % at 20 µM. Q9GZU7. Recombinant Scp1, phosphopeptide, malachite green phosphate absorbance. AID 493091;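 active = inhibition above about 50% at 20 µM, limit read from the data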
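assay system = SCP-1 phosphatase catalytic domain, residues 76-261 | buffer or medium = 50 mM Tris acetate pH 5.5, 0.005% Tween-20, 10 mM MgCl2 | incubation = enzyme reaction 45 min at room temperature, colour 5 min, stabilisation 30 min | signal = Phosphate-binding colour reagent, absorbance read at 630 nm | measure = % inhibition at 20 µM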
LMPTP block: blocks human LMPTP phosphatase; P24666; recombinant LMPTP-A, OMFP fluorogenic substrate, fluorescence intensity; inhibition, % at 20 µM; 360,000 compounds, 0.22% hits;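 active = compounds that cut the enzyme signal by at least half of the control window in the single-dose screen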
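Assay system: LMPTP-A, protein tyrosine phosphatase of low molecular weight / Medium: pH 6.0 Bis-Tris buffer with DTT and Triton X-100 / Schedule: 50 min enzyme reaction at room temperature, protected from light / Measured by: endpoint fluorescence intensity from OMFP dephosphorylation / Read-out basis: % inhibition relative to no-enzyme and uninhibited control wells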
DNMT1 inh: DNMT1 (human) enzyme inhibition | P26358 | DNMT1 molecular beacon, Hinp1I cleavage, fluorescence | inhibition (reported as % activation of signal), % at 10 µM | 360,000 compounds, 0.83% hits; in the data active = inhibition above about 50%
SUMO1 PPI mod: SUMO1-SIM interaction modulation; inhibition, % at 20 µM; 360,000 compounds, 0.33% hits; SUMO1 binding to a labelled peptide, TR-FRET, 1 h; in the data active = inhibition above about 37%
Target sequence (P63165 whole entry, looked up): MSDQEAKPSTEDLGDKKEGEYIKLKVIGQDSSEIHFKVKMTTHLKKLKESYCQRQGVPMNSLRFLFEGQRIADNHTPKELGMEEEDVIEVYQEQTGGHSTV
STEP inh: blocks human striatal-enriched tyrosine phosphatase | P54829 | recombinant STEP, OMFP fluorogenic substrate, fluorescence | inhibition, % at 20 µM | 360,000 compounds, 0.25% hits;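 active = inhibition at 20 µM, scaled per plate between control wells, above about 37%, limit read from the data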
Target sequence (P54829 whole entry, looked up): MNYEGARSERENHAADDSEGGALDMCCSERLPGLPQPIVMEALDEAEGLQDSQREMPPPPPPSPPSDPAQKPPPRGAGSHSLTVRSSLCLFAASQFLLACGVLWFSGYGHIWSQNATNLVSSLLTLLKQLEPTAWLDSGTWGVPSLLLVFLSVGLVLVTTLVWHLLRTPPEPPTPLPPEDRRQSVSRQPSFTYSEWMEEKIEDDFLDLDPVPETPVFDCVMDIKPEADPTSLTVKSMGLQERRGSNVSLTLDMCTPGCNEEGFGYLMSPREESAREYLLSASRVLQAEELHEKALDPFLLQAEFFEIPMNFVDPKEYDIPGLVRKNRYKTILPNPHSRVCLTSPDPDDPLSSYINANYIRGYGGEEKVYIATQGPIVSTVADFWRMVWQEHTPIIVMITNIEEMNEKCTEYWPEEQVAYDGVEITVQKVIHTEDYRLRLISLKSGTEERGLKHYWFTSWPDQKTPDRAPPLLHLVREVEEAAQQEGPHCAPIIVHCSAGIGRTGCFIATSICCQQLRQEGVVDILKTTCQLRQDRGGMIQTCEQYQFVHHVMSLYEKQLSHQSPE
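Test system: STEP tyrosine phosphatase / Reagent: OMFP at 25 µM / Doses: 20 µM, 1% DMSO / Read-out: percent inhibition scaled to no-enzyme and uninhibited-enzyme controls, plate-pattern corrected / Detection: FITC-channel fluorescence of OMFP product / Medium: Bis-Tris buffer pH 6.0, 2.5 mM DTT, 0.005% Tween 20 / Schedule: 20 min at room temperature, dark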
GRK2 aptamer HTS: blocks RNA aptamer binding to human GRK2; P25098; AID 488847; 330,000 compounds, 0.59% hits; bead flow cytometry, FAM-aptamer displacement from GRK2; inhibition of aptamer binding, % at 10 µM;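 active = inhibition of aptamer binding above 40%, roughly 3 SD of noise, on plates passing a quality check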;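 note: median bead fluorescence of bound FAM aptamer so fluorescent compounds give negative values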
GRK2 inh confirm: human GRK2 inhibition confirmation, cherry pick 1 | shares compounds with GRK2 aptamer HTS | bead-bound GRK2, FAM-aptamer displacement, flow cytometry | aptamer displacement, % at 10 µM | 2,000 compounds, 4% hits;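 active = aptamer displacement above 40%, near three times the noise of non-fluorescent compounds, on plates passing quality checks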;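 note: negative values mostly reflect intrinsic compound fluorescence rather than true enhancement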
Aptamer quench SP: counter-screen for GRK2 aptamer inhibitors: fluorescent aptamer quenchers; shares compounds with GRK2 aptamer HTS; Carboxyfluorescein RNA aptamer on beads, flow cytometry quenching; active compounds read low; fluorescence response (% of DMSO), % at 10 µM; 2,000 tested, under 10 active; AID 504580;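 active = compounds that quench the bead-bound fluorescent RNA probe, cutting fluorescence to under half of the solvent control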;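 note: counterscreen run without GRK2 so only probe quenching by compound is measured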
GRK2 CP2: confirmation of human GRK2 inhibitors binding RNA aptamer site | shares compounds with GRK2 aptamer HTS | bead-bound GRK2, FAM-aptamer displacement, flow cytometry | inhibition of aptamer binding, % at 10 µM | 360 tested, under 10 active | AID 504782;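 active = inhibition of aptamer binding above 40%, about triple the noise seen with nonglowing compounds, on plates passing quality control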;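 note: negative values mostly come from compounds that fluoresce themselves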
FAM quench CP2: aptamer fluorescence quenching in GRK2 counter-screen | carboxyfluorescein RNA aptamer beads, flow cytometry quenching; active compounds read low | fluorescence response vs DMSO, % at 10 µM | shares compounds with GRK2 aptamer HTS | 360 tested, under 10 active;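 active = response vs DMSO under 50%, meaning signal dropped by over half, treated as fluorescence quencher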;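 note: labelled aptamer on streptavidin beads without GRK2 as a quench counter-screen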
Large screens that a line does not name were inactive (follow-up assays come after a bar, where shown). Rows were chosen to be rich in hits. Some 2.2% of all compounds tested hit in one or more screens of this group.

COc1cccc(NC(=O)CN(C)C(=O)c2cc3c(s2)CCC(C)C3)c1 (stereo unspecified)	none
CCCCC(=O)Nc1nnc(CCc2ccccc2)s1	GRK2 aptamer HTS 99 | GRK2 inh confirm inactive | Aptamer quench SP inactive
Clc1c2c(nc3ccccc13)CCC2	none | GRK2 CP2 inactive | FAM quench CP2 inactive
CCn1cc(C(=O)O)c(=O)c2cnc(N3CCN(C(=S)NC(=O)c4ccccc4Cl)CC3)nc21	none (no result: LMPTP block, DNMT1 inh, SUMO1 PPI mod, STEP inh)
O=C(Cn1nnc(-c2ccccc2)n1)NCC(=O)Nc1ccc(F)c(F)c1F	none | GRK2 inh confirm inactive | Aptamer quench SP inactive
O=C(Nc1cccc(OC(F)(F)F)c1)C1Cc2c(-c3ccccc3Oc3ccccc3)ccnc2O1 (stereo unspecified)	none (no result: Scp1 inh, GRK2 aptamer HTS)
CCC(=O)N1c2ccc(S(=O)(=O)CCC(=O)NCc3cccs3)cc2CC1C (stereo unspecified)	none | GRK2 CP2 inactive | FAM quench CP2 inactive
Cc1ccc(S(=O)(=O)/N=C(\c2ccccc2)N(C)S(=O)(=O)c2ccc(C)cc2)cc1	GRK2 aptamer HTS 66 | GRK2 inh confirm inactive | Aptamer quench SP inactive
CCOc1cc(OCC)cc(C(=O)NCCN2CCC(n3c(=O)[nH]c4ccccc43)CC2)c1	none (no result: Scp1 inh, DNMT1 inh, STEP inh, GRK2 aptamer HTS)
COc1ccc(OC)c(CNC(=O)c2ccc(C)c(NC(=O)C3=C(C)OCCS3)c2)c1	none | GRK2 inh confirm inactive | Aptamer quench SP inactive
CC(C)NC(=O)Nc1ccc2c(c1)C(=O)N([C@H](C)CO)C[C@H](C)[C@@H](CN(C)S(=O)(=O)c1ccc(F)cc1)O2	none
Cc1ccc(-c2nc3cccnc3o2)cc1NC(=O)COc1ccc(C(C)(C)C)cc1	none
CC(C)C1C(=O)N(Cc2cn(CC3CCCCC3)nn2)CCS(=O)(=O)N1Cc1ccc(-c2cccc(CO)c2)cc1 (stereo unspecified)	none (no result: Scp1 inh, GRK2 aptamer HTS)
COc1ccc(C(=O)Nc2ccc(Nc3ccccc3)cc2)cc1OC	GRK2 aptamer HTS 86.0 | GRK2 inh confirm inactive | Aptamer quench SP inactive
O=C1C2C(c3cccc(/C=C/c4ccccc4)c3)CC=CC2C(c2ccc(C(F)(F)F)cc2)N1Cc1ccccc1 (stereo unspecified)	none | GRK2 inh confirm inactive | Aptamer quench SP inactive
Cc1c(NS(=O)(=O)c2ccc3[nH]c(=O)[nH]c3c2)c(=O)n(-c2ccccc2)n1C	GRK2 aptamer HTS 75.0 | GRK2 inh confirm inactive | Aptamer quench SP inactive
O=C(NC1CCN(Cc2ccccc2)CC1)C(NS(=O)(=O)c1cccc2nsnc12)c1ccccc1 (stereo unspecified)	none
c1ccc(C2Nc3ccccc3Oc3ccccc32)cc1 (stereo unspecified)	GRK2 aptamer HTS 52 | GRK2 inh confirm inactive | Aptamer quench SP inactive
Cc1ccc(/C=C2/N=C(c3ccccc3)NNC2=O)cc1	GRK2 aptamer HTS 93.0 | GRK2 inh confirm inactive | Aptamer quench SP inactive
S=c1[nH]c2ccccc2n2c(=S)[nH]nc12	none
O=C(CCCN1C(=O)/C(=C\c2ccco2)SC1=S)Nc1ccc2ccccc2c1	none
COC(=O)CCC(=O)Nc1ccc(S(=O)(=O)Nc2cc(OC)nc(OC)n2)cc1	none | GRK2 inh confirm inactive | Aptamer quench SP inactive
CCCNC(=O)NC(=O)CSc1nnc(-c2ccncc2)n1CC	GRK2 aptamer HTS 61 | GRK2 inh confirm inactive | Aptamer quench SP inactive
CC(=O)NCCC(=O)Nc1nc2c(ccc3ccccc32)s1	none | GRK2 CP2 inactive | FAM quench CP2 inactive
CCOC(=O)C1=C(C)N(c2ccc(C)c(C)c2)C(=O)/C1=C\c1ccco1	none
CC(/C=C1\SC(=S)N(CCC(=O)Nc2ccccc2O)C1=O)=C\c1ccccc1	none
COc1ccc(S(=O)(=O)/N=C2\C=C(Nc3ccc(O)cc3)C(=O)c3ccccc32)cc1	none
CC(=O)N1CCc2cc(S(=O)(=O)CCC(=O)NCc3cccs3)ccc21	none | GRK2 CP2 inactive | FAM quench CP2 inactive
O=C1c2ccccc2C(=O)N1CCN1CCCCC1	none
O=C(COC(=O)CNC(=O)c1cccc(Br)c1)Nc1nnc(-c2ccccc2)o1	none
C/C(=N\NC(=O)c1cc(-c2cccc([N+](=O)[O-])c2)n[nH]1)c1ccc(F)cc1	none
COc1ccc(Cl)cc1S(=O)(=O)NCc1cccs1	GRK2 aptamer HTS 51.0 | GRK2 inh confirm inactive | Aptamer quench SP inactive
Oc1c(Br)cc(Br)cc1C=NCc1ccc(F)cc1	GRK2 aptamer HTS 41.0 | GRK2 inh confirm inactive | Aptamer quench SP inactive
O=C(COC(=O)c1cccc2ccccc12)Nc1ncc(C(F)(F)F)cc1Cl	none
Cc1cc2c(cc1S(=O)(=O)N1CCc3ccccc31)NC(=O)CO2	GRK2 aptamer HTS 73 | GRK2 inh confirm inactive | Aptamer quench SP inactive
O=C(NCc1ccccc1)Nc1cccn(Cc2ccccc2)c1=O	GRK2 aptamer HTS 57 | GRK2 CP2 inactive | FAM quench CP2 inactive
CN(C(=O)COC(=O)c1cccnc1Nc1cccc(C(F)(F)F)c1)C1CCS(=O)(=O)C1 (stereo unspecified)	none | GRK2 inh confirm inactive | Aptamer quench SP inactive
COc1cc2nc(CN3CCN(S(=O)(=O)c4ccccc4[N+](=O)[O-])CC3)[nH]c(=O)c2cc1OC	none (no result: Scp1 inh, GRK2 aptamer HTS)
Cc1ccc2cc(CN(C(=O)c3ccco3)c3ccccc3C)c(=O)[nH]c2c1	GRK2 aptamer HTS 76 | GRK2 inh confirm inactive | Aptamer quench SP inactive
O=c1ccc2cc(S(=O)(=O)N3CCOCC3)ccc2o1	GRK2 aptamer HTS 56 | GRK2 inh confirm inactive | Aptamer quench SP inactive
CC1=C(C(=O)N2CCCCCC2)CC(CC(=O)NCC2CCCCC2)C(=O)N1Cc1ccc(F)cc1 (stereo unspecified)	none (no result: Scp1 inh, DNMT1 inh, STEP inh, GRK2 aptamer HTS)
Cn1c(=O)c2c(ncn2CC(=O)N2CCc3ccccc3C2)n(C)c1=O	GRK2 aptamer HTS 58 | GRK2 inh confirm inactive | Aptamer quench SP inactive
O=C(CSc1ccccn1)Nc1ccc2ccccc2c1	none (no result: Scp1 inh, LMPTP block, DNMT1 inh, SUMO1 PPI mod, STEP inh)
COc1ccc(-c2noc(N3CCC(C(=O)Nc4ccc(OC)c(OC)c4)CC3)n2)cc1	GRK2 aptamer HTS 83 | GRK2 inh confirm inactive | Aptamer quench SP inactive
CCN(CC)CCNC(=O)CNC(=O)c1nn(-c2ccc(OC)cc2OC)c(=O)c2ccccc12	none | GRK2 inh confirm inactive | Aptamer quench SP inactive
CCCc1ccc2ccc3ccccc3c2n1	none (no result: Scp1 inh, GRK2 aptamer HTS)
C/C(N)=C(/C#N)C(=O)CSc1nnc(Nc2ccccc2)s1	none
CC1(C(=O)NS(=O)(=O)c2cccc(C#N)c2)CCN1C(=O)Cc1cc(F)ccc1F (stereo unspecified)	none (no result: Scp1 inh, GRK2 aptamer HTS)
